From PubChem BioAssay
Shown are actives, neighbours in structure and some others; about 3.9% of the full set was active somewhere.
HSF-1 act: increases HSF-1 driven luciferase reporter signal | NIH3T3-HGL HSF-1 luciferase reporter, MG132, 8 h; 100% = twice DMSO control signal | activation, % at 9 µM | 1.7% of 300,000 active;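 active means mean replicate activation of at least 50% with a set share of replicates each reaching 50%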;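 further: 0% = median of the neutral control wells and 100% = twice that signal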
DNA FID counter: fluorescent intercalator displacement, NS3 helicase counter-screen; DNA fluorescent intercalator displacement, fluorescence; inhibition, % at 7.9 µM; 0.17% of 290,000 active; in the data active means inhibition above about 37%;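 further: 0% = vehicle and 100% = reference compound; higher means more ethidium bromide displaced from hairpin DNA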
NS3 helicase inh: inhibitors of Hepatitis C virus NS3 helicase; NS3 helicase DNA unwinding, Cy5 molecular beacon fluorescence; inhibition, % at 10.9 µM; 0.56% of 290,000 active;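 active means inhibition above the mean of all tested compounds plus 3 SD, set per campaign, cut at about 35% in these data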;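 further: 0% = DMSO wells and 100% = thioflavine S control wells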
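Compound dosing – single dose, 10.9 µM nominal final, DMSO 0.8% final · System – NS3 helicase fragment of HCV · Buffer or medium – MOPS pH 6.5, MgCl2, DTT, Tween20, BSA · Signal – Cy5 beacon fluorescence read at start and 1 h · Also added – annealed dual-labelled DNA beacon duplex, ATP-started · Schedule – 1 h at 25 °C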
HSP90 inh: blocks HSP90-mediated luciferase refolding in reticulocyte lysate | Rabbit reticulocyte lysate, luciferase refolding luminescence, 3 h | inhibition, % at 5.6 µM | AID 1789 | 0.91% of 290,000 active;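 active means inhibition above the screen-wide mean plus 3 SD, computed separately per campaign, cut at about 16% in these data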;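 further: 0% = DMSO wells and 100% = 60 µM geldanamycin wells; inhibitors lower the luminescence because luciferase stays unfolded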
HSF1 inh: HSF1 inhibition | NIH3T3-HGL HSE-luciferase, MG132-induced, luminescence 8 h; stronger effect = lower value | activity change, negative = inhibition, % at 7.5 µM (by protocol) | 0.77% of 300,000 active;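 active means more than half of replicate wells show activity change below -50%, luminescence cut by over half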;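 further: luciferase reports HSF-1 transcriptional activity via heat shock element; 0% = median of DMSO wells and -100% = zero luminescence signal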
core dimer inh: blocks dimerization of HCV core protein; AID 1899; TR-FRET GST/Flag-core106 dimerization, 1536-well; inhibition, % at 5 µM; 0.33% of 300,000 active;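 active means inhibition above the mean of all tested compounds plus 3 SD, set per screening campaign, cut at about 45% in these data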
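test system = GST/Flag-tagged HCV core106 proteins | probe or stimulus = Eu donor and XL665 acceptor anti-tag antibodies | times = compound-protein-antibody incubation 4 h at 22.5 °C | signal = TR-FRET, excitation 340 nm, emission 617 and 671 nm | measure = percent inhibition of core106 dimerization signal | controls = wells lacking GST-core106 and wells with excess unlabelled core106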
* = called active by the depositor; / = no result shown.

SMILES	HSF-1 act	DNA FID counter	NS3 helicase inh	HSP90 inh	HSF1 inh	core dimer inh
Cc1ccc(-n2c(O)c(/C=C/C=Nc3ccccc3)c(=O)[nH]c2=O)cc1	-5	-7	5	3	-7	-5
CC(=O)OC1C(=O)OCC23CCC4(C)OC4C2OC2CC(OC(=O)C=CC=CC(=O)OCCC1C)C3(C)C21CO1 (configuration not stated)	92*	/	/	/	92*	/
CC1CN2c3ccc([N+](=O)[O-])cc3CC3(C(=O)N(C)C(=O)N(C)C3=O)C2C(C)O1 (configuration not stated)	4	-4	5	3	-8	3
CCOC(=O)c1c(-n2c(C)cc(/C=C3/C(=O)NC(=O)N(CC)C3=O)c2C)sc2c1CCCC2	-10	-12	7	-1	-11	-1
O=C(Cc1ccccc1)Oc1ccccc1N1C(=O)CCC1=O	-70	-5	-5	-1	-62*	-3
CCc1ccc(N2C(=O)NC(=O)/C(=C/c3cccn3CCOc3ccc(C)cc3)C2=O)cc1	24	-16	29	4	7	3
COc1ccccc1N1CCN(Cc2cccc(OC)c2O)CC1	88*	0	-10	0	60	0
CCOc1ccc2oc(C(=O)NN3C(C)CCCC3C)c(C)c2c1 (configuration not stated)	-18	-22	-24	-1	1	3
CC(O)C1C=CC=CC(=O)OC2CC3OC4C5OC5(C)CCC4(COC(=O)C4OC4(C)C(O)CO1)C2(C)C31CO1 (configuration not stated)	91*	/	/	/	91*	/
C=CCOc1ccc(CC2C(=O)N(C)C(=O)N(C)C2=O)cc1	17	-7	9	0	-4	85*
COc1ccccc1N1CCN(Cc2ccccc2Cl)CC1	-5	4	-1	5	-3	-2
CCN1C(=O)NC(=O)/C(=C/c2cc(C)n(-c3sc(C)c(C)c3C#N)c2C)C1=O	-68	-19	18	0	-56*	6
O=C1C2CCCN2C(c2cccc(Cl)c2)N1c1ccccn1 (configuration not stated)	14	38*	12	2	3	-2
CC(C)N1C(=O)/C(=C/C=C/c2ccco2)C(=O)N(Cc2ccco2)C1=O	49	-19	22	5	40	63*
C=CCn1c(O)c(C(C)=NCc2ccco2)c(=O)[nH]c1=O	13	-2	10	2	9	0
CN1C(=O)/C(=C/c2cccn2-c2ccc3ccccc3c2)C(=O)NC1=S	25	-16	18	6	3	65*
CCCCn1c(C)c(C(=O)O)c2cc(OC)c3ccccc3c21	-4	-16	0	6	5	-14
COc1cc(/C=C/[N+](=O)[O-])ccc1O	274*	-5	0	4	234	-7
CCCCCCC[n+]1ccc(-c2cc[n+](CCCCCCC)cc2)cc1	-9	55*	-43	-5	-1	-16
O=C(Cc1ccccc1)Oc1ccc(N2C(=O)CCC2=O)cc1	-4	-3	3	4	-8	1
CCOP(=O)(C(NC(=O)c1ccccc1Cl)=C(Cl)Cl)c1ccccc1 (configuration not stated)	90*	-14	-11	8	31	-1
CC(=O)c1cn(Cc2ccccc2F)c2ccccc12	14	-11	6	-1	-4	/
CCOc1cc2c(cc1OCC)-n1cccc1C(c1cccc(OCC)c1O)NC2 (configuration not stated)	51*	9	-35	3	29	-8
O=C1NC(=S)NC(=O)C1=Cc1cccn1-c1ccc(O)cc1	154*	5	21	1	139	/
CN1CCC(N(C)c2nc(-c3ccccc3)nc3ccccc23)CC1	7	63*	35	5	-3	-1
CN1C(=O)C(=Cc2c(OCc3cnc(Cl)s3)ccc3ccccc23)C(=O)N(C)C1=O	61*	-3	-15	-1	54	12
Cc1ccccc1N1CCN(C2CCCN(C(=O)Cc3c(C)noc3C)C2)CC1 (configuration not stated)	4	-22	1	-5	-3	-3
